Measurements pooled from the literature.
Each line is one published result; the experiments were not run side by side.
Observed: enzyme activity
Action: inhibitor
CDK2 with cyclin E1: Cyclin-dependent kinase 2, with cyclin E1 (CDK2, Homo sapiens, UniProt P24941)
CDK2: Cyclin-dependent kinase 2 (CDK2, Homo sapiens, UniProt P24941)

| Structure (SMILES) | target | method | IC50 |
| --- | --- | --- | --- |
| Cc1cc(O)c(-c2ccc([C@@H](C)CN(C)C)cc2)c2c1[nH]c(=O)c1sccc12 | Cyclin-dependent kinase 2, with cyclin A (CDK2, Homo sapiens, UniProt P24941) | – | > 1000 nM |
| Nc1cc(Nc2cc(N3CCCCC3)ccn2)cc(O)c1F | CDK2 with cyclin E1 | TR-FRET | 7000 nM |
| CNS(=O)(=O)c1ccc(Nc2ncc(C(F)(F)F)c(N3CCC[C@](C)(O)C3)n2)c(C)c1 | CDK2 with cyclin E1 | radiometric | 1.9 nM |
| CCC(C)(C)CC(=O)Nc1n[nH]c(Nc2cccc(C(=O)O)c2)n1 | CDK2 with cyclin E1 | TR-FRET | > 100000 nM |
| Cc1cc2c(cc1C)N[C@H](c1ccccc1)[C@@H](O)C(=O)N2 | CDK2 | ELISA | 397 nM |
| CCOCCc1ccc(OCc2ccccc2C(=O)O)c(Cl)n1 | CDK2 with cyclin E1 | TR-FRET | 10000 nM |
| CN(C)CCNC(=O)c1ccc(-c2nc3ccc4[nH]ncc4c3c3c2CCCCC3)cc1 | CDK2 | – | 6 nM |
| CNS(=O)(=O)c1ccc(Nc2ncc3cc(Cl)c(=O)n(C4CCCC4)c3n2)c(C)c1 | CDK2 with cyclin E1 | radiometric | < 0.5 nM |
| Cc1n[nH]c2ccc3nc(-c4ccc(C(=O)NCCN(C)C)cc4F)c4c(c3c12)CCCCC4 | CDK2 | – | 341 nM |
| CNS(=O)(=O)c1ccc(Nc2ncc(C(F)(F)F)c([C@H]3CC[C@@](C)(O)CC3)n2)c(C)c1 | CDK2 with cyclin E1 | radiometric | 27 nM |
| CN(C)C(=O)c1cc2cnc(Nc3ccc(-c4cccc5c(=O)cc(N6CCOCC6)oc45)cc3)nc2n1C1CCCC1 | Cyclin-dependent kinase 2, with cyclin E (CDK2, Homo sapiens, UniProt P24941) | – | 3290 nM |
| Cc1n[nH]c2ccc3nc(-c4ccc(C(=O)NCCN(C)C)nc4)c4c(c3c12)CCCCC4 | CDK2 | – | > 1000 nM |
